# From ChEMBL document CHEMBL4680195, “Negative allosteric modulators of the GluN2B NMDA receptor with phenylethylamine structure embedded in ring-expanded and ring-contracted scaffolds” (Eur J Med Chem, 2020)
# Assays:
# [1] = Cytoprotective activity against glutamate/glycine-induced cell death in mouse L-M(TK-) cells assessed as increase in cell viability at 10 uM incubated for 30 mins followed by glutamate/glycine stimulation and measured after 6 hrs by LDH assay relative to control; assay type: functional; conditions: time 6.5 hrs
# How it was run: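 Mouse L(tk-) fibroblasts stably carrying dexamethasone-inducible GluN1a and GluN2B vectors (1:5). Wells blocked with DMEM containing 1% BSA, then given test compound, at least triplicate, 30 min at 37 °C. Glutamate/glycine solution then added, 6 h at 37 °C. LDH in supernatant read with diaphorase/lactate/NAD+/iodonitrotetrazolium mix, 45 min at 37 °C, absorbance 485 nm. Buffer gave total LDH; (S)-ketamine 4 × 10^-5 mol/L was positive control.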
# [2] = target: Glutamate receptor ionotropic, NMDA 2B (Homo sapiens, UniProt Q05586+Q13224); experiment: Displacement of [3H]ifenprodil from human GluN2B expressed in mouse L(tk-) cell membranes co-expressing GluN1a incubated for 2 hrs by scintillation counting method; parameters: species or system L-M(TK-), Cell membrane
# [3] = target: Sigma non-opioid intracellular receptor 1 (Cavia porcellus, UniProt Q60492); experiment: Displacement of [3H]-(+)-pentazocine from Sigma1 receptor in guinea pig cortex membranes incubated for 120 mins by scintillation counting method; assay type: cell membranes, Membrane
# [4] = target: T1, Sigma intracellular receptor 2 (Rattus norvegicus, UniProt Q5U3Y7); experiment: Displacement of [3H]DTG from sigma 2 receptor in rat liver membranes incubated for 120 mins by scintillation counting method; assay type: cell membranes, Membrane
# T1 sequence (Q5U3Y7 whole entry): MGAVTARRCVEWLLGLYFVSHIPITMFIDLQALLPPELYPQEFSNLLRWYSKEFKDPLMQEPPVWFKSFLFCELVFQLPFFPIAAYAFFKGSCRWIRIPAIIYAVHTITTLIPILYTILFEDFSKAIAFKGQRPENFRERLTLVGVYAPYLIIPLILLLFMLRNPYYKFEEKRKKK
# [5] = Cytoprotective activity against glutamate/glycine-induced cell death in mouse L-M(TK-) cells assessed as increase in cell viability incubated for 30 mins followed by glutamate/glycine stimulation and measured after 6 hrs by LDH assay; assay type: functional, cell-based
# How it was run: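 Mouse L(tk-) fibroblasts stably carrying dexamethasone-inducible GluN1a and GluN2B vectors (1:5 ratio). Cells preincubated with test compound in DMEM, at least in triplicate, 30 min at 37 °C. Then glutamate/glycine (each 20 µM, stock added) added and incubated 6 h at 37 °C. LDH released into the supernatant read at 485 nm after 45 min at 37 °C. Buffer in place of ligand gave total LDH. (S)-ketamine 4 × 10⁻⁵ mol/L was the positive control.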
# [6] = target: Sigma intracellular receptor 2 (Homo sapiens, UniProt Q5BJF2); experiment: Binding affinity to Sigma 2 receptor (unknown origin)
# [7] = target: Glutamate receptor ionotropic, NMDA 2B (Rattus norvegicus) (UniProt Q00960); experiment: Negative allosteric inhibition of rat GluN2B expressed in Oocytes co-expressing GluN1a at 1 uM at -70 mV holding potential by two electrode voltage-clamp assay relative to control; conditions: filed as negative allosteric modulator
# [8] = target: Glutamate receptor ionotropic, NMDA 2B (Rattus norvegicus) (UniProt Q00960); experiment: Negative allosteric inhibition of rat GluN2B expressed in Oocytes co-expressing GluN1a at 10 uM at -70 mV holding potential by two electrode voltage-clamp assay relative to control; conditions: filed as negative allosteric modulator
# Sequence of Glutamate receptor ionotropic, NMDA 2B (Q13224 whole entry, one chain of several): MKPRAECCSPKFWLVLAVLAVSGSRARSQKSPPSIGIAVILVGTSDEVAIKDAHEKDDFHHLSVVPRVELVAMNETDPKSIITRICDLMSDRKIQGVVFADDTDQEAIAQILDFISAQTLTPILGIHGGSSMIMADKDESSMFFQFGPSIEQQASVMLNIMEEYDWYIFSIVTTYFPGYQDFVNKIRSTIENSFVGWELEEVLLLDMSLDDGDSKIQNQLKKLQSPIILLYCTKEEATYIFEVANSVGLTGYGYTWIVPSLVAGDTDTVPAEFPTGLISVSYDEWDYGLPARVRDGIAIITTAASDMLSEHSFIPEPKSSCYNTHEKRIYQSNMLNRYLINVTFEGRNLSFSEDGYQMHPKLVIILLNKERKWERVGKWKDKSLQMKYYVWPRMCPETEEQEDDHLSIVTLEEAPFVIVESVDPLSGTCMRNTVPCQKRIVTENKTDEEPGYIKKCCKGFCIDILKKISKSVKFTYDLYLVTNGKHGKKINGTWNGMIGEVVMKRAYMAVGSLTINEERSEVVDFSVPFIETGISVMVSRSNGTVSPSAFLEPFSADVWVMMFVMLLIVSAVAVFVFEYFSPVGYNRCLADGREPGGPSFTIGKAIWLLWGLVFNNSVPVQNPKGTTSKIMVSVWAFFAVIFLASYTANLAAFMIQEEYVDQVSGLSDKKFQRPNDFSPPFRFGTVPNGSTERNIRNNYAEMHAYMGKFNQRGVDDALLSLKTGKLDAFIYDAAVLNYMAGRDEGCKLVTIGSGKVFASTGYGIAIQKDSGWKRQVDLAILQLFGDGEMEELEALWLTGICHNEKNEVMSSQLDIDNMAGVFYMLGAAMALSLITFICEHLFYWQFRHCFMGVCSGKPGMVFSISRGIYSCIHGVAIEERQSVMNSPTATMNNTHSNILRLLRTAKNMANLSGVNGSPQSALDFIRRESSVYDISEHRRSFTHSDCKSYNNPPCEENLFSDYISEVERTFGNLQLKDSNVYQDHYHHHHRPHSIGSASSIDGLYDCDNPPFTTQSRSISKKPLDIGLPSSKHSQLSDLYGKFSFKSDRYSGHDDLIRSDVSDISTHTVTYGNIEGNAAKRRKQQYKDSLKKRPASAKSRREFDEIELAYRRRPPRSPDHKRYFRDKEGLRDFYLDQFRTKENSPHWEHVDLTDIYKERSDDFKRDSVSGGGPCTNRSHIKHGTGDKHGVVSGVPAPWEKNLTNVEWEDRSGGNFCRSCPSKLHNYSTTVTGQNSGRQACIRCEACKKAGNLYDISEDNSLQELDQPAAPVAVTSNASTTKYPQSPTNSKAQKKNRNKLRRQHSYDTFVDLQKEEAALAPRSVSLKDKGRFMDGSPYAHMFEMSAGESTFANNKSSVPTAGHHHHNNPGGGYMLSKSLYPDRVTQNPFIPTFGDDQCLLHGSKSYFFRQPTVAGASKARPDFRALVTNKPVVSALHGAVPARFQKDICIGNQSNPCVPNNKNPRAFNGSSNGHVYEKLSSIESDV
# Sequence of Sigma non-opioid intracellular receptor 1 (Q60492 whole entry): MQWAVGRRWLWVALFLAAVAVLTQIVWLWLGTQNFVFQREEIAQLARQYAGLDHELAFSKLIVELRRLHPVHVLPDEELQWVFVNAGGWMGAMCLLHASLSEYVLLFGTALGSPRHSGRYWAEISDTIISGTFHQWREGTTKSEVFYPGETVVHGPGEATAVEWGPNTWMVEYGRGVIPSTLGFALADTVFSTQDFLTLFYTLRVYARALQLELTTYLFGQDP
# Sequence of Glutamate receptor ionotropic, NMDA 2B (Rattus norvegicus) (Q00960 whole entry, looked up): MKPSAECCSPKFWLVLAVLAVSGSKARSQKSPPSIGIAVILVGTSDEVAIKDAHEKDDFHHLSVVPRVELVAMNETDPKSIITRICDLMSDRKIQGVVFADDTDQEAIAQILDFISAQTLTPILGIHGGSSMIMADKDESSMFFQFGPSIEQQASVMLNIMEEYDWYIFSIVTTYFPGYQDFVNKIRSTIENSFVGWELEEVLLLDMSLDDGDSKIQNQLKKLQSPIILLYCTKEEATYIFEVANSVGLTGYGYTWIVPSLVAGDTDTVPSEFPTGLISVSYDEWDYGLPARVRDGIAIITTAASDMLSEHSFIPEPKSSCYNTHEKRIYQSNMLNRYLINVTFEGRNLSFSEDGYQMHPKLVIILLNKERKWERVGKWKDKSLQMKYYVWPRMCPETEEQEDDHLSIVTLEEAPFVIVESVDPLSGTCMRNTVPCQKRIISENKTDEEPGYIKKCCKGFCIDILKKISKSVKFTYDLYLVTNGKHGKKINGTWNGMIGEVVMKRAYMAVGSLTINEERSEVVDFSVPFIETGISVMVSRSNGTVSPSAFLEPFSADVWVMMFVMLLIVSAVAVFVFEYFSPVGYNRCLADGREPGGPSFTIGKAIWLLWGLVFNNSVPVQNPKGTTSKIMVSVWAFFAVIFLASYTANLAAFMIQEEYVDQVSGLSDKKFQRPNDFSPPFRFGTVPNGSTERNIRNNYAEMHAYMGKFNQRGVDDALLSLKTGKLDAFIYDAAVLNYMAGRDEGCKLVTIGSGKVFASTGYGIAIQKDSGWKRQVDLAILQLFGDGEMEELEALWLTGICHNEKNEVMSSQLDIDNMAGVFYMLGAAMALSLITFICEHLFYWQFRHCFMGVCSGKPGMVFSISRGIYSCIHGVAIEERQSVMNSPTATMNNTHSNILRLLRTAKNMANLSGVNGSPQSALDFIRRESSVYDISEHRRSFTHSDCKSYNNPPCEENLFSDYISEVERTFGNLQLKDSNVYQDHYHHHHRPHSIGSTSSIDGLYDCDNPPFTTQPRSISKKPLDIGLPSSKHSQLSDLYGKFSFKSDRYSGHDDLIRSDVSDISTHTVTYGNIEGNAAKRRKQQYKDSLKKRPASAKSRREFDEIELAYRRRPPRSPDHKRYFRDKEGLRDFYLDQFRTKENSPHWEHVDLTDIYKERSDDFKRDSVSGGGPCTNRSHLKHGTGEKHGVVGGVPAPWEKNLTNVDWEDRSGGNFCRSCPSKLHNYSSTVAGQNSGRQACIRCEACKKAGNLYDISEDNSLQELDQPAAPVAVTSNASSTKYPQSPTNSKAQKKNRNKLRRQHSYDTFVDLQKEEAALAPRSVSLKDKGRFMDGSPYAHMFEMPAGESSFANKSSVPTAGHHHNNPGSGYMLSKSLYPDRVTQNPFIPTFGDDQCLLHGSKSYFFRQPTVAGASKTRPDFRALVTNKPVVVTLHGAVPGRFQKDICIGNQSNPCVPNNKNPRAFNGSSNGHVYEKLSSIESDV
# Sequence of Sigma intracellular receptor 2 (Homo sapiens, UniProt Q5BJF2) (Q5BJF2 whole entry): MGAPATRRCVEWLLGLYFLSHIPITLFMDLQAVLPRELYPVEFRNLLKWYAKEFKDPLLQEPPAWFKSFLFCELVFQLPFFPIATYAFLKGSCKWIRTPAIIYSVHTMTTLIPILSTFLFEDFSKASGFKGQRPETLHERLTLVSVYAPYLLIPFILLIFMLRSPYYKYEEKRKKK
Ki [6] [nM],inhibition [7] [%],inhibition [8] [%],SMILES,Activity [1] [%],Ki [2] [nM],Ki [3] [nM],Ki [4] [nM],IC50 [5] [nM]
–,–,–,c1ccc(CCCNC2CCc3ccccc3CC2)cc1,29,–,–,–,–
–,–,–,c1ccc(CC2CCN(C3Cc4ccccc4C3)CC2)cc1,7,3.2,51,28,–
–,–,–,c1ccc(CCCN2CCCc3ccccc3CC2)cc1,–,36,17,178,7800
–,–,–,c1ccc(CNC2CCc3ccccc3C2)cc1 (centres undefined),–,4000,285,65,–
–,–,–,c1ccc(C2CCN(C3CCc4ccccc4C3)CC2)cc1 (centres undefined),–,8.4,1.9,2.9,–
–,–,–,c1ccc(CCCCNC2CCc3ccccc3C2)cc1 (centres undefined),–,266,46,50,–
–,–,–,c1ccc(CC2CCN(C3CCc4ccccc4C3)CC2)cc1 (centres undefined),–,8,6,2.1,–
–,–,–,c1ccc(CCCCNC2Cc3ccccc3C2)cc1,–,66,31,150,–
> 10000,–,–,Oc1ccc2c(c1)CCN(CCCCc1ccccc1)CC2O (centres undefined),–,–,–,–,–
–,–,–,c1ccc(CCNC2CCc3ccccc3C2)cc1 (centres undefined),–,237,51,70,–
–,–,–,c1ccc(CCCNC2Cc3ccccc3C2)cc1,31,117,58,38,–
–,–,–,c1ccc(C2CCN(C3Cc4ccccc4C3)CC2)cc1,–,4.5,44,25,–
–,–,–,c1ccc(CCNC2Cc3ccccc3C2)cc1,–,455,168,694,–
–,–,–,CC(C(O)c1ccc(O)cc1)N1CCC(Cc2ccccc2)CC1 (centres undefined) [IFENPRODIL],–,–,–,–,590
–,–,–,c1ccc(CCCNC2CCc3ccccc3C2)cc1 (centres undefined),30,163,59,29,–
–,8,60,c1ccc(CCCCN2CCCc3ccccc3CC2)cc1,–,32,22,50,890
